Each structure is given as a SMILES string. Active and inactive are the calls of the source.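 Rule for the calls: active = compounds blocking at least half of virus-caused cell death at some tested dose; inactive = the rest.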 A value given as a limit tells only on which side of the number the result lay.

For 6 molecules, IC50 results are on record in PubChem BioAssay AID493016 (Southern Research Specialized Biocontainment Screening …, 2011).

The assay concerns HEp-2 RSV Long CPE inhibition, luminescence. Kind of assay: RSV cytopathic effect inhibition, dose response, cell-based, HEp-2, RSV Long, synthesized compounds, set 4 (AID 493016). Put shortly: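 Also added: RSV Long, MOI 0.45 | Assay system: RSV Long-infected HEp-2 cells | Repeats: Triplicate | Compound: 8 doses, 1:2 steps, 50–0.39 µM, 0.5% DMSO | Measured by: Luminescent CPE signal | Incubation: Six-day compound and virus exposure at 37 °C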
For orientation: Cytopathic effects are the visible damage that an infection or toxin causes in cultured cells.
What is called IC50 is the midpoint of a concentration-inhibition curve. Turning to `Cc1ccc(NC(=O)[C@@H]2CCCN2S(=O)(=O)c2cccc3cccnc23)c(C)n1`, the IC50 is > 50 µM (inactive).
For `O=C(Nc1ccccc1)[C@@H]1CCCN1S(=O)(=O)c1cccc2cccnc12`, the IC50 is > 50 µM (inactive).
In the case of `COc1ccccc1CNC(=O)C1CCN(S(=O)(=O)c2cccc3nonc23)CC1`, the IC50 was 3.1 µM.
`O=C([C@@H]1CCCN1S(=O)(=O)c1cccc2cccnc12)N1CCc2ccccc21`: the IC50 was > 50 µM (inactive).
As for `Cc1ccc2c(c1)CCN2C(=O)[C@@H]1CCCN1S(=O)(=O)c1cccc2cccnc12`, the IC50 is > 50 µM (inactive).
Next, `CC(C)c1ccccc1NC(=O)[C@@H]1CCCN1S(=O)(=O)c1cccc2cccnc12`: 10.9 µM.
